Reference: ChEMBL document CHEMBL1128460, “Design, synthesis, and structure-activity relationships of a new series of alpha-adrenergic agonists: spiro[(1,3-diazacyclopent-1-ene)-5,2'-(1',2',3',4'- tetrahydronaphthalene)]” (J Med Chem, 1995)

Columns and labels:
Canis familiaris [1] = species on record: Canis familiaris; assay: Effective concentration for the agonist in the isolated blood vessel using in vitro femoral artery; assay type: functional; details: Canis lupus familiaris
Summary of the method: (§1)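 Vessel segments from mongrel dogs (15–25 kg) anesthetized with pentobarbital (30 mg/kg iv), mounted for isometric tension in physiological saline. Equilibrated 90 min with bath changes every 30 min, rauwolscine (10^-7 M) present throughout. Primed with KCl (100 mM), then phenylephrine (1 µM). Agonist concentration–response curves run at half-log steps, giving EC50 (µM) and Emax as % of phenylephrine maximum; mean ±SD.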

[2] = Ratio of C20 obtained in the absence or presence of [C20 (1 mg of yohimbine.) / C20 (control)]; assay type: functional
Summary of the method: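 Pithed rat arterial pressure assay with tertatolol (100 mg/kg) pretreatment, then yohimbine (1 mg/kg) 10 min later. Cumulative iv agonist doses given at 20 s intervals after a further 10 min, C20 (+20 mmHg dose) obtained. Ratio expressed as C20(yohimbine)/C20(control); 3–6 determinations.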

Canis familiaris [3] = species on record: Canis familiaris; assay: Effective concentration for the agonist in the isolated blood vessel using in vitro saphenous vein; assay type: functional; details: Canis lupus familiaris; summary of the method: as §1
[4] = target: T1, Adrenergic receptor alpha (Rattus norvegicus) (UniProt P15823+P23944+P43140+P22086+P19328+P22909); assay: Alpha adrenergic activity was evaluated as maximal pressure response caused by agonist, expressed in mmHg (the maximum obtained with phenylephrine is 150 mmHg).; assay type: functional
[5] = Ratio of C20 obtained in the absence or presence of [C20 ( 0.1 mg of prazosin ) / C20 (control)]; assay type: functional
Summary of the method: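 Pithed rats pretreated with tertatolol (100 mg/kg), then 10 min later with prazosin (100 µg/kg). Cumulative iv agonist doses given another 10 min later at 20 s intervals. Arterial pressure recorded, C20 (dose giving +20 mmHg) determined. Ratio calculated as C20(prazosin)/C20(control); 3–6 determinations.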

Canis familiaris [6] = species on record: Canis familiaris; assay: Maximal contractile response obtained with the agonist (expressed as a percentage of the maximal contraction to phenylephrine in the dog saphenous vein); assay type: functional, Canis lupus familiaris; summary of the method: as §1
[7] = target: T1, Adrenergic receptor alpha (Rattus norvegicus); assay: Alpha adrenergic activity was evaluated as concentration (iv) which increases the arterial pressure by 20 mmHg in the pithed rat; assay type: functional, organism-based; details: Artery
Canis familiaris [8] = species on record: Canis familiaris; assay: Maximal contractile response obtained with the agonist (expressed as a percentage of the maximal contraction to phenylephrine in the dog femoral artery); assay type: functional, Canis lupus familiaris; summary of the method: as §1
[9] = target: T2, Adrenergic receptor alpha-1 (Rattus norvegicus, UniProt P15823+P23944+P43140); assay: Displacement of [3H]prazosin from rat cortex Alpha-1 adrenergic receptor
T2 sequence (P15823 whole entry): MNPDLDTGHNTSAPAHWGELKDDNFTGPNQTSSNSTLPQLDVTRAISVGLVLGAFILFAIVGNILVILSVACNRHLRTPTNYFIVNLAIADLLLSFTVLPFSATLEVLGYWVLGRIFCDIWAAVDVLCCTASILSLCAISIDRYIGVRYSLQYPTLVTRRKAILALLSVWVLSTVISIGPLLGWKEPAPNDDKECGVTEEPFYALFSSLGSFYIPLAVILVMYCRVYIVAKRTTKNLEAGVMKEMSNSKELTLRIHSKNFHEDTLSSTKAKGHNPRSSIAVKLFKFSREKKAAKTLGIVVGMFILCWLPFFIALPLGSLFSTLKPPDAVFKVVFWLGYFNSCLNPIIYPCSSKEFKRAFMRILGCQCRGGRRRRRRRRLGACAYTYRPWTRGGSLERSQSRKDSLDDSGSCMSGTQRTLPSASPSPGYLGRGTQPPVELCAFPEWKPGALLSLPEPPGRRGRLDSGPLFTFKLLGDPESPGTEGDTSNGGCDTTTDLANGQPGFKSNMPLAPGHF
T2 sequence (P23944 whole entry): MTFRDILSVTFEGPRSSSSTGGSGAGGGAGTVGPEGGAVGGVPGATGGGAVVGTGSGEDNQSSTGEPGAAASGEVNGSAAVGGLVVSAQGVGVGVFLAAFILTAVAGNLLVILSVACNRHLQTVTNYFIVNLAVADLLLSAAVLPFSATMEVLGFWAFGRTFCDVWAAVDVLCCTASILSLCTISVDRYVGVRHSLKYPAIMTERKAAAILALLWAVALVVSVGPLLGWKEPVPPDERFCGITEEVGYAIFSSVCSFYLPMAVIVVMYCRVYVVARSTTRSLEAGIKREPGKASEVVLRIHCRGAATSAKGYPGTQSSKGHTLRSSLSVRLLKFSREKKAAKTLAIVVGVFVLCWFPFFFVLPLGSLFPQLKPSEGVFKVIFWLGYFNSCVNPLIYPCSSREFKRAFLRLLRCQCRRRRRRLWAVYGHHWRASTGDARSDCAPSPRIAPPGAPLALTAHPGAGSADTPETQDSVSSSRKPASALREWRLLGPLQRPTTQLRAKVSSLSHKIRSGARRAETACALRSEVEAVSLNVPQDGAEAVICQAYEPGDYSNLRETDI
T2 sequence (P43140 whole entry): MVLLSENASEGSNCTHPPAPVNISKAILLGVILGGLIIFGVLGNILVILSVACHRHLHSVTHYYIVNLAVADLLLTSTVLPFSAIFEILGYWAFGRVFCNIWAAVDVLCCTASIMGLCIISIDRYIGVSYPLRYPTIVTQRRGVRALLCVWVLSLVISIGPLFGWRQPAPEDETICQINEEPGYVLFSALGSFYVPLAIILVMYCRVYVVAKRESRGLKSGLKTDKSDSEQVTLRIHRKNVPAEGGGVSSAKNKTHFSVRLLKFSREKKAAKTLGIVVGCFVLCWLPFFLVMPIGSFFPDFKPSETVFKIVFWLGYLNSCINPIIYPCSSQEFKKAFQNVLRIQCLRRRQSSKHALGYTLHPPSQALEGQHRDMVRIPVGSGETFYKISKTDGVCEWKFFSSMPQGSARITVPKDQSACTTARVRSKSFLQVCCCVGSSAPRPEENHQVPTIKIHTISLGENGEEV
Summary of the method: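 Rat cortex membranes labelled with [3H]prazosin (0.3 nM), nonspecific binding with prazosin (10 µM). Nine drug concentrations spanning 3 log units, IC50 by log-probit analysis. Ki by Cheng–Prusoff using Kd from Scatchard saturation. At least three independent experiments in duplicate.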

Row | SMILES | EC50 (Canis familiaris [1]) [nM] | Ratio [2] | EC50 (Canis familiaris [3]) [nM] | Max [4] [mmHg] | Ratio [5] | Emax (Canis familiaris [6]) | C20 [7] [µg/kg] | Emax (Canis familiaris [8]) | Ki [9] [nM]
1 | COc1ccc2c(c1OC)CCC1(CN=CN1)C2 (stereo not drawn) | 50000 | 2.4 | 52000 | 107 | 2.9 | 67 | 142 | 21 | –
2 | CCOc1ccc(OC)c2c1CCC1(CN=CN1)C2 (stereo not drawn) | 80 | 4.8 | 800 | 147 | 21.5 | 98 | 0.06 | 85 | –
3 | Clc1cc2c(cc1Cl)CC1(CC2)CN=CN1 (stereo not drawn) | – | 3.1 | 44000 | 101 | 7 | 36 | 33 | 0 | –
4 | COc1cc2c(cc1O)CCC1(CN=CN1)C2 (stereo not drawn) | 1400 | 2.8 | 19000 | 134 | 9.2 | 97 | 1.2 | 69 | –
5 | Cc1ccc(C)c2c1CCC1(CN=CN1)C2 (stereo not drawn) | 3000 | 4.8 | 2400 | 140 | 2.1 | 84 | 0.5 | 67 | –
6 | FC(F)(F)c1ccc2c(c1)CC1(CC2)CN=CN1 (stereo not drawn) | – | 2.7 | – | 55 | 10 | 7 | 320 | – | –
7 | CC(C)(C)c1ccc2c(c1)CC1(CC2)CN=CN1 (stereo not drawn) | – | 1.6 | 40000 | 45 | 1.7 | 35 | 465 | 0 | –
8 | Oc1cccc2c1CC1(CC2)CN=CN1 (stereo not drawn) | 39000 | 12 | 10000 | 119 | 0.9 | 66 | 4.3 | 22 | –
9 | CC(C)Oc1ccc2c(c1)CCC1(CN=CN1)C2 (stereo not drawn) | – | 66 | 3900 | 62 | 11 | 15 | 74 | 0 | –
10 | COc1ccc(SC)c2c1C[C@@H]1[C@@H](C2)OCCN1C | 38000 | 2.4 | 23 | 123 | 5.1 | 38 | 23 | 28 | –
11 | CCc1ccc2c(c1)CC1(CC2)CN=CN1 (stereo not drawn) | – | 2.6 | 75000 | 61 | 2.5 | 50 | 209 | 0 | –
12 | COc1ccc(OC)c2c1CCC1(CN=CN1)C2 (stereo not drawn) | 120 | 2 | 300 | 128 | 21 | 106 | 0.05 | 77 | 2000
13 | Fc1cc(F)c2c(c1)CC1(CC2)CN=CN1 (stereo not drawn) | – | 5.7 | 6300 | 84 | 2.4 | 35 | 31 | 0 | –
14 | COc1ccc(Cl)c2c1CCC1(CN=CN1)C2 (stereo not drawn) | 270 | – | 27 | – | – | 106 | – | 102 | –
15 | Clc1cccc2c1CC1(CC2)CN=CN1 (stereo not drawn) | 1600 | 4.7 | 240 | 133 | 1.9 | 95 | 0.3 | 83 | –
16 | CN1C=NC2(CCc3ccccc3C2)C1 (stereo not drawn) | – | 2.5 | 25000 | 77 | 2.1 | 31 | 150 | 0 | –
17 | COc1cccc2c1CCC1(CN=CN1)C2 (stereo not drawn) | 2000 | 4.7 | 800 | 139 | 5.4 | 101 | 0.85 | 93 | 3400
18 | COc1ccc(SC)c2c1CC1(CC2)CN=CN1 (stereo not drawn) | 290 | 45 | 180 | 136 | 75 | 98 | 0.003 | 96 | 600
19 | NC1=NC2(CCc3ccccc3C2)CO1 (stereo not drawn) | 26000 | 19.6 | 2300 | 95 | 3.5 | 76 | 5.2 | 18 | –
20 | NC1=NC2(CCc3ccccc3C2)CN1 (stereo not drawn) | 50000 | 26 | 52000 | 53 | 2.5 | 36 | 57 | 2 | –
21 | C1=NC2(CCc3ccccc3C2)CO1 (stereo not drawn) | – | – | – | 38 | – | 0 | > 10000 | 0 | –
22 | COc1cc2c(cc1OC)CC1(CC2)CN=CN1 (stereo not drawn) | – | – | – | 129 | 1.8 | – | 98 | – | –
23 | CC1=NC2(CCc3ccccc3C2)CN1 (stereo not drawn) | – | 5.3 | 400000 | 113 | 1.8 | 23 | 166 | 0 | –
24 | Cc1ccc2c(c1)CCC1(CN=CN1)C2 (stereo not drawn) | 14000 | 6.1 | 2100 | 114 | 1.3 | 44 | 5.4 | 12 | –
25 | CCOc1ccc(OCC)c2c1CCC1(CN=CN1)C2 (stereo not drawn) | 850 | 7.7 | 2700 | 157 | 24 | 68 | 0.6 | 55 | –
26 | COc1cc2c(c(OC)c1)CCC1(CN=CN1)C2 (stereo not drawn) | 700 | 2.6 | 7300 | 109 | 2.9 | 44 | 7.9 | 25 | –
27 | Clc1cc(Cl)c2c(c1)CCC1(CN=CN1)C2 (stereo not drawn) | 8000 | – | 6000 | 137 | – | 100 | 4.2 | 75 | –
28 | Clc1cccc2c1CCC1(CN=CN1)C2 (stereo not drawn) | – | 2.8 | – | 125 | 1.3 | – | 7 | – | –
